According to ChEMBL document CHEMBL4364291, “Benzylideneacetone Derivatives Inhibit Osteoclastogenesis and Activate Osteoblastogenesis Independently Based on Specific Structure-Activity Relationship” (J Med Chem, 2019):
Calls of active or inactive are those of the source. No cut-off for these calls is given here.

Assays:
[1] = test system: Mus musculus; assay: Antiosteoporotic activity in ddY mouse model of OVX-induced osteoporosis assessed as increase in femur bone mineral density at 10 mg/kg, po administered once daily via gavage for 4 weeks by microcomputed tomographic analysis; type: functional, organism-based
How it was run: (§1)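 Female ddY mice were ovariectomized. Oral gavage began 1 week after surgery and ran once daily for 28 d. Vehicle was 300 μL PBS containing 0.5% (v/v) DMSO, also given to sham and OVX controls. Mice were then euthanized and femur and tibia fixed for CT imaging. Values are mean ± SD of four mice.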

[2] = test system: Mus musculus; assay: Antiosteoporotic activity in ddY mouse model of OVX-induced osteoporosis assessed as increase in trabecular number in femur bone at 10 mg/kg, po administered once daily via gavage for 4 weeks by microcomputed tomographic analysis; type: functional, organism-based; how it was run: as §1
[3] = Inhibition of M-CSF/RANKL-induced osteoclast differentiation in C57BL/6 mouse bone marrow macrophage assessed as reduction in multinucleated TRAP+ cells incubated for 6 days with fresh media replacement on day 3 and measured on day 6 by TRAP staining-based microscopic analysis; type: functional, cell-based; conditions: C57BL/6, BMDM
How it was run: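 BMM came from femur and tibia marrow of 5–8-week-old male C57BL/6 mice and were purified over lymphocyte separation medium. Cells, 1 × 10^5 per well, were grown in α-MEM/10% FBS with M-CSF (60 ng/mL) and RANKL (150 ng/mL) for 6 d, medium changed day 3. Compound range was 0.01−100 μM. TRAP+ multinucleated cells were counted on day 6.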

[4] = test system: Mus musculus; assay: Antiosteoporotic activity in ddY mouse model of OVX-induced osteoporosis assessed as increase in ratio of bone volume/trabecular volume in femur bone at 10 mg/kg, po administered once daily via gavage for 4 weeks by microcomputed tomographic analysis; type: functional, organism-based; how it was run: as §1
[5] = test system: Mus musculus; assay: Antiosteoporotic activity in ddY mouse model of OVX-induced osteoporosis assessed as increase in new bone volume in femur bone at 10 mg/kg, po administered once daily via gavage for 4 weeks by microcomputed tomographic analysis; type: functional, organism-based; how it was run: as §1
[6] = test system: Mus musculus; assay: Antiosteoporotic activity in ddY mouse model of OVX-induced osteoporosis assessed as reduction in trabecular separation in femur bone at 10 mg/kg, po administered once daily via gavage for 4 weeks by microcomputed tomographic analysis; type: functional, organism-based; how it was run: as §1
[7] = test system: Mus musculus; assay: Antiosteoporotic activity in ddY mouse model of OVX-induced osteoporosis assessed as increase in trabecular thickness in femur bone at 10 mg/kg, po administered once daily via gavage for 4 weeks by microcomputed tomographic analysis; type: functional, organism-based; how it was run: as §1
[8] = test system: Mus musculus; assay: Antiosteoporotic activity in ddY mouse model of OVX-induced osteoporosis assessed as increase in cross-sectional thickness in femur bone at 10 mg/kg, po administered once daily via gavage for 4 weeks by microcomputed tomographic analysis; type: functional, organism-based; how it was run: as §1
[9] = target: Isopentenyl-diphosphate Delta-isomerase 1 (Rattus norvegicus, UniProt O35760); assay: Inhibition of isopentenyl diphosphate isomerase in Sprague-Dawley rat liver S100 fraction preincubated for 10 min followed by MVA addition by HPLC analysis
Sequence of Isopentenyl-diphosphate Delta-isomerase 1 (O35760 whole entry): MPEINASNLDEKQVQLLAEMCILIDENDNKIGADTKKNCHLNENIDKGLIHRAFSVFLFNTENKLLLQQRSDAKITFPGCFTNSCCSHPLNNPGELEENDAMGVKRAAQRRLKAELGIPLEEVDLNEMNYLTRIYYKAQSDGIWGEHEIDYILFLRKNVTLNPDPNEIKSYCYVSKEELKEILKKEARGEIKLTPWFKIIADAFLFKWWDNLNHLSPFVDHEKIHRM

[10] = test system: MC3T3-E1; assay: Osteo-blastogenic activity in mouse MC3T3-E1 cells assessed as stimulation of ALP activity at 10 uM supplemented with fresh medium every 3 to 4 days and measured after 14 days relative to control; type: functional
How it was run: (§2)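 MC3T3-E1 subclone 4 osteoblastic cells were grown in α-MEM at 37 °C under 5% CO2 with compound present during differentiation. ALP activity was read 14 d after induction and expressed as % of untreated cells. Values are mean ± SD of three independent experiments.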

[11] = test system: MC3T3-E1; assay: Osteo-blastogenic activity in mouse MC3T3-E1 cells assessed as stimulation of ALP activity at 50 uM supplemented with fresh medium every 3 to 4 days and measured after 14 days relative to control; type: functional; how it was run: as §2
[12] = test system: MC3T3-E1; assay: Osteo-blastogenic activity in mouse MC3T3-E1 cells assessed as stimulation of ALP activity at 1 uM supplemented with fresh medium every 3 to 4 days and measured after 14 days relative to control; type: functional; how it was run: as §2
[13] = Cytotoxicity against mouse RAW264.7 cells after 24 hrs by MTT assay; type: cell-based; conditions: read-out: LD50
How it was run: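 RAW264.7 macrophages (preosteoclast line) were kept in DMEM at 37 °C under 5% CO2 and tested without RANKL. MTT read-out of growth and survival, expressed as LD50.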

[14] = test system: BMDM; assay: Effect on NFkappaB expression in M-CSF induced C57BL/6 mouse bone marrow macrophages at 10 uM measured over 5 days by Western blot analysis; type: functional, cell-based
How it was run: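 C57BL/6 BMM were proliferated with M-CSF alone without RANKL and treated at 0.5 or 10 μM. NF-κB expression was followed over time by Western blot.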

[15] = Toxicity in ddY mouse model of OVX-induced osteoporosis assessed as increase in body weight at 10 mg/kg, po administered once daily via gavage for 4 weeks measured 5 weeks post OVX-challenge; type: organism-based; conditions: in vivo, 840 h
How it was run: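 Dosing of ddY mice began one week after ovariectomy: compound in 300 μL of 0.5% (v/v) DMSO-containing PBS by gavage once daily for 28 d. OVX and sham controls received vehicle. Body weight was compared with sham control 5 weeks after OVX.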

[16] = test system: BMDM; assay: Inhibition of RANKL-induced osteoclastogenesis in C57BL/6 mouse bone marrow macrophages assessed as increase in NFkappaB expression at 10 uM measured over 5 days by Western blot analysis; type: functional, cell-based
How it was run: (§3)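 C57BL/6 BMM were grown with M-CSF plus RANKL over the course of osteoclastogenesis, treated at 0.5 or 10 μM. NF-κB and NFATc1 were followed by Western blot. The negative control was M-CSF only.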

[17] = test system: BMDM; assay: Inhibition of RANKL-induced osteoclastogenesis in C57BL/6 mouse bone marrow macrophages assessed as reduction in NFATc1 expression at 10 uM measured over 5 days by Western blot analysis; type: functional, cell-based; how it was run: as §3
[18] = test system: HCT-116; assay: Antiproliferative activity against human HCT116 cells after 24 hrs by MTT assay; type: functional; conditions: HCT-116, 24 h, read-out: LD50 (the source's name)
How it was run: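 Cells were maintained in DMEM at 37 °C under 5% CO2. Growth and survival were estimated by MTT assay, and the value is reported as LD50.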

[19] = test system: BMDM; assay: Suppression of NFATc1 expression in M-CSF induced C57BL/6 mouse bone marrow macrophages at 10 uM measured over 5 days by Western blot analysis; type: functional, cell-based
How it was run: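 C57BL/6 BMM were kept proliferating with M-CSF in the absence of RANKL and treated with compound (0.5 or 10 μM). NFATc1 expression was followed over the culture period by Western blot.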

Structure (SMILES)	IC50 [3] [µM]	Activity [10] [%]	Activity [11] [%]	other results
NCCCC(O)(P(=O)(O)O)P(=O)(O)O [ALENDRONATE SODIUM]	3.7	–	–	Activity [1]: Active; Activity [2]: Active; Activity [4]: Active; Activity [5]: Active; Activity [6]: Active; Activity [7]: inactive; Activity [8]: Active; IC50 [9]: 1.7 µM
O=C(O)Cc1ccccc1 [PHENYLACETIC ACID]	> 100	120	110	–
NC(=O)/C=C/c1ccc(F)c(O)c1	25	110	120	–
C=CCOc1ccc(/C=C/C(C)=O)cc1O	18	120	140	–
COC(=O)Cc1ccc(O)c(O)c1	80	100	130	–
O=C(O)c1ccc(O)c(O)c1 [PROTOCATECHUIC ACID]	89	100	140	–
CC(=O)/C=C/c1ccc(OC(C)C)c(O)c1	24	100	94	–
O=C(O)/C=C/c1ccc(O)c(O)c1 [CAFFEIC ACID]	41	120	130	–
Cc1ccc(/C=C/C(N)=O)cc1O	15	110	120	–
CC(=O)/C=C/c1ccc(O)c(F)c1	8.3	100	100	–
CC(=O)/C=C/c1ccc(OCc2ccccc2)c(O)c1	19	130	140	–
O=Cc1ccc(O)c(O)c1 [PROTOCATECHUALDEHYDE]	15	110	140	–
COC(=O)c1ccc(O)c(O)c1 [METHYL PROTOCATECHUATE]	78	110	100	–
O=C(/C=C/c1ccc(O)c(O)c1)O[C@@H]1C[C@@](O)(C(=O)O)C[C@@H](O)[C@@H]1O	48	120	170	–
O=C(/C=C/c1ccc(O)c(O)c1)O[C@@H]1C[C@](O)(C(=O)O)C[C@@H](O)[C@H]1O [CHLOROGENIC ACID]	86	110	150	–
CC(=O)/C=C/c1ccc(O)cc1	32	110	150	–
CC(=O)/C=C/c1ccc(C)c(O)c1	5.9	100	130	–
CC[C@H](C)[C@H](NC(=O)[C@H](CCC(=O)O)NC(=O)[C@H](CO)NC(=O)[C@@H](NC(=O)[C@@H](N)CO)C(C)C)C(=O)N[C@@H](CCC(N)=O)C(=O)N[C@@H](CC(C)C)C(=O)N[C@@H](CCSC)C(=O)N[C@@H](Cc1cnc[nH]1)C(=O)N[C@@H](CC(N)=O)C(=O)N[C@@H](CC(C)C)C(=O)NCC(=O)N[C@@H](CCCCN)C(=O)N[C@@H](Cc1cnc[nH]1)C(=O)N[C@@H](CC(C)C)C(=O)N[C@@H](CC(N)=O)C(=O)N[C@@H](CO)C(=O)N[C@@H](CCSC)C(=O)N[C@@H](CCC(=O)O)C(=O)N[C@@H](CCCNC(=N)N)C(=O)N[C@H](C(=O)N[C@@H](CCC(=O)O)C(=O)N[C@@H](Cc1c[nH]c2ccccc12)C(=O)N[C@@H](CC(C)C)C(=O)N[C@@H](CCCNC(=N)N)C(=O)N[C@@H](CCCCN)C(=O)N[C@@H](CCCCN)C(=O)N[C@@H](CC(C)C)C(=O)N[C@@H](CCC(N)=O)C(=O)N[C@@H](CC(=O)O)C(=O)N[C@H](C(=O)N[C@@H](Cc1cnc[nH]1)C(=O)N[C@@H](CC(N)=O)C(=O)N[C@@H](Cc1ccccc1)C(=O)O)C(C)C)C(C)C [TERIPARATIDE]	–	–	–	Activity [12]: 140%
CC(=O)/C=C/c1ccc(F)c(O)c1	15	100	100	–
O=C(O)Cc1ccc(O)c(O)c1 [3,4-DIHYDROXYPHENYLACETIC ACID]	75	120	170	–
COc1cc(/C=C/C(C)=O)ccc1O [DEHYDROZINGERONE]	7.5	110	600	Activity [1]: Active; Activity [2]: Active; CC50 at 24 h [13]: > 5000 µM; Activity [14]: inactive; Activity [4]: Active; Activity [5]: Active; Activity [6]: Active; Activity [15]: Toxic; inhibition [16]: Active; inhibition [17]: Active; Activity [7]: Active; CC50 [18]: 310 µM; Activity [8]: Active; Activity [19]: Active
O=C(O)/C=C/c1ccccc1 [CINNAMIC ACID]	> 100	100	110	–
